The source of these data is ChEMBL document CHEMBL1155638, “Anti-AIDS agents 38. Anti-HIV activity of 3-O-acyl ursolic acid derivatives” (J Nat Prod, 2000).

Molecules are shown by their SMILES.

Data set [1] can be described thus: Therapeutic index, IC50 for human T-lymphoid H9 cells to EC50 for HIV1 3B isolate. It counts as cell-based. The note with it: read-out: Ratio IC50/EC50. The procedure, abridged: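 Ratio of IC50 (Coulter count, mock-infected H9 cells, 4 days) to EC50 (p24 ELISA, HIV-1 IIIB-infected H9 cells, 4 days), both determined in parallel within the same assay.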
The next data set deals with H9 (human). The data set is described as follows: Cytotoxicity against human H9 cells assessed as growth inhibition after 4 days.
For data set [2], the system named is Human immunodeficiency virus 1. Description: Antiviral activity against HIV1 replication in human H9 cells. The note with it: for EC50: Homo sapiens, H9; for Activity: human, h9.

Turning to `CC1(C)CC[C@]2(C(=O)O)CC[C@]3(C)C(=CC[C@@H]4[C@@]5(C)CC[C@H](OC(=O)CC(C)(C)C(=O)O)C(C)(C)[C@@H]5CC[C@]43C)[C@@H]2C1`, in data set [1], the selectivity ratio was 22300.

A word on the IC50: it is the concentration that inhibits the measured activity by half. By EC50 is commonly meant the concentration that produces a half-maximal response. Higher therefore signals weaker potency. As for `C[C@H]1[C@H](C)CC[C@]2(C(=O)O)CC[C@]3(C)C(=CC[C@@H]4[C@@]5(C)CC[C@H](OC(=O)CC(C)(C)C(=O)O)C(C)(C)[C@@H]5CC[C@]43C)[C@H]12`, in the data set with H9 (human) (H9, 96 h), the IC50 turned out to be 49.5 µM. The selectivity ratio in data set [1] amounted to 23.6. The same compound yielded an EC50 in data set [2] of 2.1 µM.

As to `C[C@H]1[C@H](C)CC[C@]2(C(=O)O)CC[C@]3(C)C(=CC[C@@H]4[C@@]5(C)CC[C@H](OC(=O)CC(C)(C)CC(=O)O)C(C)(C)[C@@H]5CC[C@]43C)[C@H]12`, the IC50 in the data set with H9 (human) (H9, 96 h) amounted to 7 µM. In data set [2], the Activity result was “Not Active”.

As to `C[C@H]1[C@H](C)CC[C@]2(C(=O)O)CC[C@]3(C)C(=CC[C@@H]4[C@@]5(C)CC[C@H](OC(=O)COCC(=O)O)C(C)(C)[C@@H]5CC[C@]43C)[C@H]12`, the IC50 in the data set on H9 (human) (H9, 96 h) worked out at 48.2 µM. Moreover, the selectivity ratio in data set [1] stood at 156. Also, it took 0.31 µM to reach a half-maximal effect in data set [2] (EC50).

As for `C[C@H]1[C@H](C)CC[C@]2(C(=O)O)CC[C@]3(C)C(=CC[C@@H]4[C@@]5(C)CC[C@H](OC(=O)C(C)(C)CC(=O)O)C(C)(C)[C@@H]5CC[C@]43C)[C@H]12`, in the data set with H9 (human) (H9, 96 h), the IC50 was 30.7 µM. For the same compound, the Activity entry in data set [2] is reported as “Not Active”.

As to `CC(C)CC(=O)O[C@H]1CC[C@]2(C)[C@H]3CC=C4[C@@H]5[C@@H](C)[C@H](C)CC[C@]5(C(=O)O)CC[C@@]4(C)[C@]3(C)CC[C@H]2C1(C)C`, the IC50 with H9 (human) (H9, 96 h) was over 18.5 µM. Further, in data set [2], the Activity entry is listed as “Not Active”.

For `C[C@H]1[C@H](C)CC[C@]2(C(=O)O)CC[C@]3(C)C(=CC[C@@H]4[C@@]5(C)CC[C@H](OC(=O)CC(C)(C)C)C(C)(C)[C@@H]5CC[C@]43C)[C@H]12`, in the data set on H9 (human) (H9, 96 h), the IC50 was over 18 µM. The Activity entry in data set [2] was “Not Active”.

Consider `C[C@H]1[C@H](C)CC[C@]2(C(=O)O)CC[C@]3(C)C(=CC[C@@H]4[C@@]5(C)CC[C@H](OC(=O)CCC(=O)O)C(C)(C)[C@@H]5CC[C@]43C)[C@H]12`, for which the IC50 with H9 (human) (H9, 96 h) was found to be 44.9 µM. Moreover, the selectivity ratio in data set [1] came to 2.9. This compound also gave an EC50 in data set [2] of 15.3 µM.

`C[C@H]1[C@H](C)CC[C@]2(C(=O)O)CC[C@]3(C)C(=CC[C@@H]4[C@@]5(C)CC[C@H](OC(=O)CCCC(=O)O)C(C)(C)[C@@H]5CC[C@]43C)[C@H]12`: the IC50 with H9 (human) (H9, 96 h) worked out at 30.7 µM. For the same compound, the selectivity ratio in data set [1] is 4.8. In data set [2], this compound showed an EC50 of 6.4 µM.

Regarding `C[C@H]1[C@H](C)CC[C@]2(C(=O)O)CC[C@]3(C)C(=CC[C@@H]4[C@@]5(C)CC[C@H](O)C(C)(C)[C@@H]5CC[C@]43C)[C@H]12`, the IC50 in the data set on H9 (human) (h9) was 1.8 µM.

With `C=C(C)[C@@H]1CC[C@]2(C(=O)O)CC[C@]3(C)[C@H](CC[C@@H]4[C@@]5(C)CC[C@H](O)C(C)(C)[C@@H]5CC[C@]43C)[C@@H]12` [BETULINIC ACID], in the data set on H9 (human) (H9, 96 h), the IC50 worked out at 12.9 µM. The selectivity ratio in data set [1] was found to be 9.2.

As to `C=C(C)[C@@H]1CC[C@]2(C(=O)O)CC[C@]3(C)[C@H](CC[C@@H]4[C@@]5(C)CC[C@H](OC(=O)CC(C)(C)C(=O)O)C(C)(C)[C@@H]5CC[C@]43C)[C@@H]12` [BEVIRIMAT], the IC50 in the data set with H9 (human) (H9, 96 h) was determined as 7 µM. For the same compound, the selectivity ratio in data set [1] is over 20000. The same compound gave an EC50 in data set [2] of under 0.00035 µM.

In the case of `CC1(C)CC[C@]2(C(=O)O)CC[C@]3(C)C(=CC[C@@H]4[C@@]5(C)CC[C@H](O)C(C)(C)[C@@H]5CC[C@]43C)[C@@H]2C1` [OLEANOLIC_ACID], the selectivity ratio in data set [1] stood at 12.9.

`C[C@@H]1CC[C@]2(C(=O)O)CC[C@]3(C)C(=CC[C@@H]4[C@@]5(C)CC[C@H](O)C(C)(C)[C@@H]5CC[C@]43C)[C@@H]2[C@]1(C)O` [POMOLIC ACID]: the selectivity ratio in data set [1] stood at 16.3. In data set [2], the response was half-maximal at 3 µM (EC50).
